Assay results published in ChEMBL document CHEMBL1127818, “Identification of L-tryptophan derivatives with potent and selective antagonist activity at the NK1 receptor” (J Med Chem, 1994).

Legend:
Substance-K receptor = target: T1, Substance-K receptor (Homo sapiens, UniProt P21452); assay: Binding affinity to the NK2 receptor assayed by displacement of [125I]-Neurokinin A
T1 sequence (P21452 whole entry): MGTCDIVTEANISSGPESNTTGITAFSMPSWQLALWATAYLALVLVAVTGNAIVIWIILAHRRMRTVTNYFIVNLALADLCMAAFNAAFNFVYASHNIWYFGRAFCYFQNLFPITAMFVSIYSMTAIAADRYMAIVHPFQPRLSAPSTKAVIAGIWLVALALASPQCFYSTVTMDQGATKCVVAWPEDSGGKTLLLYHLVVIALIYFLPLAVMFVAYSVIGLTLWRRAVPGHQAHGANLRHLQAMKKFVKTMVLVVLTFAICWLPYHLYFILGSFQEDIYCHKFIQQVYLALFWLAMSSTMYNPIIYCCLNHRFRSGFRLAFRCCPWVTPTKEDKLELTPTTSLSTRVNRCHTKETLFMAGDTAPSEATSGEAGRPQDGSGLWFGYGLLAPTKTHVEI
Procedure, shortened: (§1)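 Cloned human NK2 or NK3 receptors stably expressed in CHO cells. Radioligand displacement with [125I]neurokinin A for NK2 and [125I]Bolton-Hunter labeled eledoisin for NK3; IC50 reported.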

Neuromedin-K receptor = target: T2, Neuromedin-K receptor (Homo sapiens, UniProt P29371); assay: Affinity to NK3 receptors assayed by displacement of [125I]-Bolton-Hunter labeled eledoisin radioligand; procedure, shortened: as §1
T2 sequence (P29371 whole entry): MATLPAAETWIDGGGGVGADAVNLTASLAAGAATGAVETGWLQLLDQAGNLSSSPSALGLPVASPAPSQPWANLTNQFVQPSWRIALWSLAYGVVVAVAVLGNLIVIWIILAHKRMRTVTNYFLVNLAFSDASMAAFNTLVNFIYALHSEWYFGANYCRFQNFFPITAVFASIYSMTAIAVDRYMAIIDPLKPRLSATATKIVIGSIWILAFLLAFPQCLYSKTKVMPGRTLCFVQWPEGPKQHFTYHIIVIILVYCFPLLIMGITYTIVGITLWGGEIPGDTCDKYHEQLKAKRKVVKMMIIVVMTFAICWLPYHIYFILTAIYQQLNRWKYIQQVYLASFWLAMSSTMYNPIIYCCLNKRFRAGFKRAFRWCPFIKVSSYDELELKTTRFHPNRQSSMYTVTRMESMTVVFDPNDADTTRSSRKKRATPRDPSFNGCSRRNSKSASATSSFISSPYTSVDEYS

Substance-P receptor = Substance-P receptor (Homo sapiens, UniProt P25103); assay: Binding affinity towards cloned neurokinin 1 receptor, based on the displacement of [125I]-labeled substance P
Cavia porcellus [1] = organism: Cavia porcellus; assay: animal or person; details: po, read-out: Inhibition
Cavia porcellus [2] = organism: Cavia porcellus; assay: Inhibitory dose against substance P induced extravasation in the guinea pig; details: read-out: ID50

Substance-P receptor, sequence (P25103 whole entry): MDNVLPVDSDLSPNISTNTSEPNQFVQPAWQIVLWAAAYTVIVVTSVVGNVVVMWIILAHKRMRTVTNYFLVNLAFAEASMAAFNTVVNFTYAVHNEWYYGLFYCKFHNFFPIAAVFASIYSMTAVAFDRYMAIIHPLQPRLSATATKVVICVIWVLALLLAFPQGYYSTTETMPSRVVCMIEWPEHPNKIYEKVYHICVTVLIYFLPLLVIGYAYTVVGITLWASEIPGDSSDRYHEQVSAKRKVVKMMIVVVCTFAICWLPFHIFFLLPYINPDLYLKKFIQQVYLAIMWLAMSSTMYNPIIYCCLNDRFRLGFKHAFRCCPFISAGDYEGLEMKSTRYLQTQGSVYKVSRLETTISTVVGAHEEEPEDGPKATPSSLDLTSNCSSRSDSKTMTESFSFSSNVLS

| SMILES | IC50 (Substance-K receptor) [µM] | IC50 (Neuromedin-K receptor) [µM] | IC50 (Substance-P receptor) [µM] | inhibition in vivo at 30 mg/kg (Cavia porcellus [1]) [%] | ED50 (Cavia porcellus [2]) [mg/kg] |
| --- | --- | --- | --- | --- | --- |
| Cc1cc(C)cc(COC(=O)[C@H](Cc2c[nH]c3ccccc23)NC(=O)c2ccccc2)c1 | > 5 | > 5 | 0.022 |  |  |
| CC(C)(C)OC(=O)N[C@@H](Cc1c[nH]c2ccccc12)C(=O)OCc1ccccc1 | > 5 | > 5 |  |  |  |
| CC(=O)N[C@@H](Cc1c[nH]c2ccccc12)C(=O)OCc1cc(C(F)(F)F)cc(C(F)(F)F)c1 [L-732138] | > 5 | > 5 |  | 22 | 8 |
| CC(=O)N[C@@H](Cc1ccc2ccccc2c1)C(=O)OCc1cc(C)cc(C)c1 | > 5 | > 5 | 0.138 |  |  |
| CNC(=O)N[C@@H](Cc1c[nH]c2ccccc12)C(=O)OCc1cc(C)cc(C)c1 | > 5 | > 5 | 0.103 |  |  |
| N[C@@H](Cc1c[nH]c2ccccc12)C(=O)OCc1ccccc1 | > 5 | > 5 |  |  |  |
| COc1ccccc1COC(=O)[C@H](Cc1c[nH]c2ccccc12)NC(=O)OC(C)(C)C | > 5 | > 5 |  |  |  |
| CCN[C@@H](Cc1c[nH]c2ccccc12)C(=O)OCc1ccccc1 | > 5 | > 5 |  |  |  |
| O=C(N[C@@H](Cc1c[nH]c2ccccc12)C(=O)OCc1cccc(Cl)c1)c1ccccc1 | > 5 | > 5 | 1.05 |  |  |
| COc1cccc(COC(=O)[C@H](Cc2c[nH]c3ccccc23)NC(=O)c2ccccc2)c1 | > 5 | > 5 | 0.76 |  |  |
| O=C(N[C@@H](Cc1c[nH]c2ccccc12)C(=O)OCc1ccc(Cl)cc1)c1ccccc1 | > 5 | > 5 | 0.243 |  |  |
| Cc1cc(C)cc(COC(=O)[C@H](Cc2c[nH]c3ccccc23)N(C)C)c1 | > 5 | > 5 |  |  |  |
| Cc1cc(C)cc(COC(=O)[C@@H](N)Cc2c[nH]c3ccccc23)c1 | > 5 | > 5 |  |  |  |

Now from value to compound, other results behind:

| IC50 (Substance-K receptor) [µM] | IC50 (Neuromedin-K receptor) [µM] | IC50 (Substance-P receptor) [µM] | SMILES | inhibition in vivo at 30 mg/kg (Cavia porcellus [1]) [%] | ED50 (Cavia porcellus [2]) [mg/kg] |
| --- | --- | --- | --- | --- | --- |
| > 5 | > 5 |  | Cc1cc(C)cc(COC(=O)[C@H](Cc2c[nH]c3ccccc23)NC(=O)OC(C)(C)C)c1 |  |  |
| > 5 | > 5 | 5.5 | COc1ccc(COC(=O)[C@H](Cc2c[nH]c3ccccc23)NC(=O)c2ccccc2)cc1 |  |  |
| > 5 | > 5 | 0.008 | CC(=O)N[C@@H](Cc1csc2ccccc12)C(=O)OCc1cc(C(F)(F)F)cc(C(F)(F)F)c1 (racemic) [L-709400] |  |  |
| > 5 | > 5 | 0.153 | CC(=O)N[C@@H](Cc1cccc2ccccc12)C(=O)OCc1cc(C)cc(C)c1 |  |  |
| > 5 | > 5 | 0.183 | O=C(N[C@@H](Cc1c[nH]c2ccccc12)C(=O)OCc1ccccc1C(F)(F)F)c1ccccc1 |  |  |
| > 5 | > 5 | 0.433 | CC(=O)N[C@@H](Cc1ccccc1)C(=O)OCc1cc(C)cc(C)c1 |  |  |
| > 5 | > 5 | 0.062 | O=C(N[C@@H](Cc1c[nH]c2ccccc12)C(=O)OCc1cccc(C(F)(F)F)c1)c1ccccc1 |  |  |
| > 5 | > 5 | 0.087 | COC(=O)N[C@@H](Cc1c[nH]c2ccccc12)C(=O)OCc1cc(C)cc(C)c1 |  |  |
| > 5 | > 5 | 0.03 | CC(=O)N[C@@H](Cc1ccc(Cl)c(Cl)c1)C(=O)OCc1cc(C)cc(C)c1 (racemic) |  |  |
| > 5 | > 5 | > 0.1 | COc1ccccc1COC(=O)[C@H](Cc1c[nH]c2ccccc12)NC(=O)c1ccccc1 |  |  |
| > 5 | > 5 |  | Cc1cc(C)cc(COC(=O)C(Cc2c[nH]c3ccccc23)NC(=O)c2ccccc2)c1 (single isomer, unassigned) |  |  |
| > 5 | > 5 | 0.197 | CC(=O)N[C@@H](Cc1n[nH]c2ccccc12)C(=O)OCc1cc(C(F)(F)F)cc(C(F)(F)F)c1 (racemic) |  |  |
| > 5 | > 5 |  | CC(=O)N[C@@H](Cc1c[nH]c2ccccc12)C(=O)OCc1cc(C)cc(C)c1 [L-708568] |  |  |
| > 5 | > 5 |  | O=C(N[C@@H](Cc1c[nH]c2ccccc12)C(=O)OCc1ccccc1Cl)c1ccccc1 |  |  |
| > 5 | > 5 | 2.15 | O=C(N[C@@H](Cc1c[nH]c2ccccc12)C(=O)OCc1ccc(C(F)(F)F)cc1)c1ccccc1 |  |  |
| > 5 | > 5 |  | Cc1cc(C)cc(COC(=O)[C@H](Cc2c[nH]c3ccccc23)[N+](C)(C)C)c1 |  |  |
| > 5 | > 5 | 0.0027 | O=C(N[C@@H](Cc1c[nH]c2ccccc12)C(=O)OCc1cc(C(F)(F)F)cc(C(F)(F)F)c1)c1ccccc1 |  |  |
